The list is not random: actives were taken first. Their share in the collection is about 9.8%.
m-calpain inh = calpain II (pig) inhibition; 220,000 tested, 0.37% active; inhibition, % at 16 µM; purified calpain II, fluorogenic peptide substrate, 30 min;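 active = inhibition above about 50%, limit read from the data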
PMI act hi M6P = activators of human phosphomannose isomerase at near-saturating mannose 6-phosphate. P34949. coupled PMI enzyme assay, resazurin fluorescence, 20 min; stronger effect = higher value; 1 = untreated enzyme, 0 = substrate-free blank. activation factor at 20 µM. 190,000 tested, 0.34% active;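 active = activation factor of 2 or more at 20 µM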
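Test system: human phosphomannose isomerase with PGI, G6PDH, diaphorase coupling enzymes; amount: 15 ng/mL PMI; incubation: enzyme reaction with compound 20 min at room temperature; technique: resorufin fluorescence (Ex 544/Em 590 nm) from resazurin via diaphorase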
Lmaj promast = inhibitors of Leishmania major promastigote growth; Leishmania major promastigotes, resazurin fluorescence viability; inhibition, % at 10 µM; 200,000 tested, 9% active; in the data active = inhibition above about 50%;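 note: promastigotes grown with compound for 44 hours at 28 °C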
Rad51 HR inh = Rad51 (human) homologous recombination inhibition | 200,000 tested, 0.085% active | AID 1385 | inhibition, % at 10 µM | hRad51 DNA strand exchange, fluorescence dequenching;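 active = inhibition above 40% at the single screening dose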
Target sequence (Q06609 whole entry, looked up): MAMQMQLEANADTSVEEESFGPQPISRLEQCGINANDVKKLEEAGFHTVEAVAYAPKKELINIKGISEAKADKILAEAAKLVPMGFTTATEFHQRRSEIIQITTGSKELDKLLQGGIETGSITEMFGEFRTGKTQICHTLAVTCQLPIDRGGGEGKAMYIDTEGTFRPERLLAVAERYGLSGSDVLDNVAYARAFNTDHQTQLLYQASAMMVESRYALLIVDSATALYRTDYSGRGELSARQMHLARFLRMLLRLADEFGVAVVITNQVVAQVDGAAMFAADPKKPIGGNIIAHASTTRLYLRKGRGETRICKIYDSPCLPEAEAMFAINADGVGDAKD
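System: hRad51 filaments on single-stranded DNA; reagent: Fluorescein- and BHQ1-tagged 47-mer duplex; compound dosing: one concentration, 10 µM final; timing: filaments 15 min 37 °C, then compound 30 min; measured by: fluorescein emission 520 nm, excitation 485 nm; benchmarks: per-plate controls and blanks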
PMI act = activators of human phosphomannose isomerase. P34949. 190,000 tested, 0.005% active. activation factor at 20 µM. AID 1214. purified human PMI, coupled resazurin fluorescence, 20 min; stronger effect = higher value; 1 = vehicle control, 0 substrate-free wells;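 active = activation factor of 2 or more at 20 µM, relative to plate controls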
WT yeast gro inh = growth inhibition of WT yeast, mitochondrial fusion screen; mitochondrial fusion phenotypic screen, WT strain; inhibition, % at 10 µM; AID 1362; 190,000 tested, 2.1% active; in the data active = inhibition above about 58%; tested in S. cerevisiae
Each line names hits and unclear results; the compound was inactive in the other large screens.

Cc1ccc(NC(=O)/C=C\C(=O)NCC(=O)O)cc1C	none (no result: Rad51 HR inh)
Cc1cc(N2CCCCCC2)nc2ccccc12	Lmaj promast 91
COc1ccc(C=O)cc1Cn1c(C)cc(C)c(C#N)c1=O	none
CSc1cccc(CN2CCN(Cc3ccc(F)c(F)c3)C(CCO)C2)c1 (stereo not drawn)	Lmaj promast 79
CN(C)CCN(Cc1ccco1)C(=O)c1cc2c(Cl)nc3ccccc3c2s1	Lmaj promast 91.4
CC(C(=O)NC(C)(C)C)N(Cc1cccs1)C(=O)CCN1CCc2ccccc21 (stereo not drawn)	none
COc1cc(/C=C2\CCc3ccccc3C2=O)cc(OC)c1OC	Lmaj promast 76.9 (no result: Rad51 HR inh)
Cc1ccc(NC(=S)N(CCCN2CCOCC2)Cc2cccs2)c(C)c1	Lmaj promast 69
COc1ccc(C(=O)C(CCC(CNC(C)(C)C)C(=O)c2ccc(OC)cc2)CNC(C)(C)C)cc1 (stereo not drawn)	Lmaj promast 100
CC(C)N(C(=O)CSc1nnnn1-c1ccc2c(c1)OCO2)C(C)C	none
CC(=O)N1CCN(CC(=O)Nc2ccc([N+](=O)[O-])cc2Br)CC1	none
COc1cc(CNC2CCCC2)cc(Br)c1OCC(=O)Nc1ccccc1C	Lmaj promast 99
OCCN1CCN(c2nc(-c3ccccc3)c3cc(Cl)ccc3n2)CC1	none
O=C(COC(=O)CNC(=O)c1ccccc1)Nc1ccc(F)c([N+](=O)[O-])c1	none
Cc1cc(C)c2cc(C#N)c(NCCNC(=S)NCCCN3CCOCC3)nc2c1	none
Oc1ccccc1C1CC(c2cccs2)=NC(c2ccc(Cl)cc2)N1 (stereo not drawn)	WT yeast gro inh 73
Cc1cc(C)nc(/N=C(\N)Nc2ccc(-c3ccccc3)cc2)n1	Lmaj promast 98
Fc1ccc(NC(=S)Nc2ccc(F)c(Cl)c2)cc1Cl	Lmaj promast 97
O=S(=O)(c1ccc(N2CCN(S(=O)(=O)c3ccc4c(c3)OCCO4)CC2)nc1)N1CCCC1	none (no result: PMI act hi M6P, PMI act)
CCC(C)NCCCCOc1ccc(Br)cc1 (stereo not drawn)	Lmaj promast 94
CCN(CC)CCNC(=O)c1cc2c(-c3ccc(Cl)cc3)nn(C)c2s1	Lmaj promast 100.2
Cc1cccc(C2Nc3ccccc3C(=O)N2CCc2ccccc2)n1 (stereo not drawn)	none
Cc1ccccc1NC(=O)NCC1CCCO1 (stereo not drawn)	Rad51 HR inh 42
Cc1ccc2cccc(Oc3ncnc4scc(-c5ccc(Cl)cc5)c34)c2n1	none
Cc1ccc(CN=c2c([N+](=O)[O-])nn(-c3ccc(Cl)cc3)n2O)cc1	none
COc1ccc(C(=O)C[n+]2ccc(-c3nnc4n3CCC4)cc2)cc1	none (no result: Rad51 HR inh)
CCOc1cc(C=O)c(Br)cc1OC1CCCC1	Lmaj promast 83
COCCNC(=O)/C(C#N)=C1\N=C(N)c2ccccc21	Lmaj promast 59
COc1ccc(Cn2c(S(=O)(=O)CC(N)=O)nc3ccccc32)cc1[N+](=O)[O-]	none (no result: Rad51 HR inh)
Cc1nn(C)c(C)c1S(=O)(=O)N1CCCC(C(=O)NCCc2ccc(Cl)cc2)C1 (stereo not drawn)	none
O=C(O)CCCNC(=O)/C(=C\C=C\c1ccccc1)NC(=O)c1ccccc1Cl	none (no result: PMI act hi M6P, PMI act)
COc1ccc(OC)c(C(=O)CSc2nc3ccccc3n2CC(=O)NC(C)(C)C)c1	Lmaj promast 61.4
CCn1c(SCC(=O)N2CCN(c3ccccc3)CC2)nnc1-c1c[nH]c2ccccc12	Lmaj promast 58
S=C(NCCc1ccccc1)N1CCN(C(c2ccccc2)c2ccccc2)CC1	none (no result: Rad51 HR inh)
Cn1cccc1/C=N/NC(=O)c1cc(-c2cccs2)nc2ccccc12	Lmaj promast 56.5 (no result: Rad51 HR inh)
COc1ccnc(NCc2cccnc2)c1C#N	none
Cc1cc(C)c(C#N)c(N2CCN(CCOc3ccc(Cl)cc3)CC2)n1	WT yeast gro inh 65
Cc1cc(Br)ccc1S(=O)(=O)n1ccnc1C	Lmaj promast 84
C=CSc1sc(Cl)c(N(CC)CC)c1[N+](=O)[O-]	none
CCOC(=O)c1c(C)n(-c2ccc(C)cc2)c2ccc(OCC(O)CNCCCO)cc12 (stereo not drawn)	Lmaj promast 80
CC1CCCN(C(=O)c2ccc3c(=O)n(C4CCCC4)c(=S)[nH]c3c2)C1 (stereo not drawn)	none
COc1cc(NC(=O)CSc2nc3ccccc3n2-c2ccccc2)c(C)cc1[N+](=O)[O-]	Lmaj promast 55 (no result: Rad51 HR inh)
N#CC1=C2SCN(Cc3ccco3)CN2C(=O)CC1c1c(F)cccc1Cl (stereo not drawn)	Lmaj promast 75
COc1cc(C=O)c(Br)cc1OCc1ccc(C)cc1	none
COC(=O)c1c(O)cc(C(C)(C)C)n(-c2ccc(F)cc2)c1=O	Lmaj promast 63.1
S=C(NCCCN1CCOCC1)N1CCN(c2nc(-c3ccccc3)cs2)CC1	Lmaj promast 83
O=C1NCC(O)=C1C=Nc1ccccc1O	none (no result: PMI act hi M6P, Lmaj promast, PMI act, WT yeast gro inh)
CCN(C(=O)Cc1c(C(=O)O)n(C)c2ccccc12)c1ccc(F)cc1	none
O=C(NCc1ccc2c(c1)OCO2)c1ccco1	none (no result: Rad51 HR inh)
Cc1cc(N2CCCCC2)nc(N)n1	Lmaj promast 52
COc1ccc(CC(=O)Nc2cccc(-c3nnc(-c4ccco4)o3)c2)cc1	Lmaj promast 61 (no result: Rad51 HR inh)
CC(=O)Nc1ccc(SCC(=O)c2cc(C)n(C)c2C)cc1	none
c1ccc(COc2ccccc2CNC2CCCC2)cc1	Lmaj promast 70
COC(=O)c1ccc(Oc2nc(C)cc(Oc3ccccc3)n2)cc1	Lmaj promast 95
CCN1CCN(c2cc(C)c3cc(NC(=O)c4ccc5c(c4)OCO5)ccc3n2)CC1	Lmaj promast 100.3
Cc1ccc(NC(=O)c2cccs2)cc1S(=O)(=O)Nc1cccc(Cl)c1	Lmaj promast 50.6, WT yeast gro inh 70.3
Cc1cccc(NC(=S)N/N=C/c2ccc([N+](=O)[O-])s2)c1	Lmaj promast 93
Cc1c(Nc2c3ccccc3nc3ccccc23)c(=O)n(-c2ccccc2)n1C	none (no result: PMI act hi M6P, Lmaj promast, PMI act, WT yeast gro inh)
CCCc1cc(NCC2CCCO2)n2c(nc3ccccc32)c1C#N (stereo not drawn)	Lmaj promast 78
COCCN1C(=O)C(CC(=O)Nc2ccc(C(=O)O)cc2)SC1=Nc1ccccc1 (stereo not drawn)	none (no result: Rad51 HR inh)
CC1=CC(=NOC(=O)c2cccc([N+](=O)[O-])c2)C=C(C)C1=O	Lmaj promast 100
CCOC(=O)c1cnc2ccc(C)cc2c1Nc1ccc(N2CCOCC2)cc1	Lmaj promast 52
COc1ccc(NS(=O)(=O)c2ccc(S(=O)(=O)N3CCCC3)cc2)cc1	Lmaj promast 52
COc1ccc(C(CCNC(C)c2ccccc2)c2ccc(F)cc2)cc1 (stereo not drawn)	Lmaj promast 100, WT yeast gro inh 59

Screens: PubChem, several laboratories
